# Publication PMC12219203 (Nature Communications, 2025)
# Columns and labels:
# [1] = test system: NOD2; assay: HEK-Blue NOD2 SEAP reporter assay; type: cell-based, human; conditions: MDP, M-AE 200 nM; GM, M 20 μM; 18 h
# Method in brief: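 HEK-Blue hNod1 or hNod2 cells were seeded at 50,000 cells/well in DMEM/10% FBS without selection antibiotics and stimulated at once for 18 h (n = 3). Supernatant was mixed 1:4 with Quanti-Blue and incubated 6 h at 37 °C, and absorbance was read at 620 nm. Values were blanked against water-treated wells, and the respective parental Null cell readouts were subtracted.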
# [2] = test system: NF-κB signaling in RAW-Dual Tlr4-/- cells; assay: RAW-Dual Tlr4-/- NF-κB reporter; type: cell-based, mouse; conditions: 24 h
# Method in brief: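 RAW-Dual cells (WT or Tlr4-/-) were seeded at 100,000 cells/well in complete DMEM without selection antibiotics, 24 h before treatment. Test compounds were added for 24 h (n = 3). NF-κB-driven SEAP was read by mixing supernatant 1:4 with Quanti-Blue, incubating 6 h at 37 °C and measuring absorbance at 620 nm, blanked against water-treated wells.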
# [3] = GM abundance in mouse gut after intraperitoneal injection; type: in vivo; conditions: mice, i.p. injection of GM; LC-MS
# [4] = test system: WT bone-marrow-derived macrophages (BMDMs); assay: Cytokine gene expression in WT BMDMs; type: cell-based, mouse; conditions: GM 2-8 mM, M 8 mM
# Method in brief: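 Marrow was flushed from the femur and tibia of female SPF C57BL/6J mice and red cells were lysed (NH4Cl/KHCO3). Cells at 200,000 cells/mL were differentiated for 6 days in IMDM with 20 ng/mL GM-CSF or 10% L929 supernatant, then switched to serum-free IMDM. Test compounds were added for 24 h (n = 3). Cytokine transcripts were measured by RT-qPCR (2-ΔΔCt, normalised to β-act).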
# [5] = molecular target: mTLR4/mMD2 (Q339A / wt) (Mus musculus, UniProt Q9JHF9+Q9QUK6, Q339A); assay: NF-κB SEAP in HEK-Blue Null1, mTLR4 Q339A / mMD2 wt; type: cell-based; conditions: GM 0.4, 0.2 mM, 24 h
# Sequence of mTLR4/mMD2 (Q339A / wt) (Q9QUK6 26-835 Q339A): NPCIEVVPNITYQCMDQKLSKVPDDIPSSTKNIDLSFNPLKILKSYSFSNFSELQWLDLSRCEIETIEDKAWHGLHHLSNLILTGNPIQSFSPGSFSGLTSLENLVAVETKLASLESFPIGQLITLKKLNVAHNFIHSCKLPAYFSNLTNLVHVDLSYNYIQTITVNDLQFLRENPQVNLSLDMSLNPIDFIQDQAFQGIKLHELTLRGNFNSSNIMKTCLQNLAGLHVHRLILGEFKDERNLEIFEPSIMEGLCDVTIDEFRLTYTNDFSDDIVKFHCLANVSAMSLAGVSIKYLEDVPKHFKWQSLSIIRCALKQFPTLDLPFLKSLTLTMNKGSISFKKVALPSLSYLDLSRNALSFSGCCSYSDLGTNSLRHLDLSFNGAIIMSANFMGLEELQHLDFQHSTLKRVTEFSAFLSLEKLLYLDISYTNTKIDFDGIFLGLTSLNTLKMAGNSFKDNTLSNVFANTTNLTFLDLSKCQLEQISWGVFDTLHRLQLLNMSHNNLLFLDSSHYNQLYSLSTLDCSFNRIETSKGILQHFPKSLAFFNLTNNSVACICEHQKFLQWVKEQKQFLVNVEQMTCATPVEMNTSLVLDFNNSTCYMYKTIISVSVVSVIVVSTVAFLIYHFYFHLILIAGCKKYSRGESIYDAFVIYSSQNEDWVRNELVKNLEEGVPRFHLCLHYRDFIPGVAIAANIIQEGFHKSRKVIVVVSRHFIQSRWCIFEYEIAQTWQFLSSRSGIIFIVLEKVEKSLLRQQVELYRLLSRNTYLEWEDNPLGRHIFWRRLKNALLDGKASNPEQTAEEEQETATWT
# Sequence of mTLR4/mMD2 (Q339A / wt) (Q9JHF9 19-160): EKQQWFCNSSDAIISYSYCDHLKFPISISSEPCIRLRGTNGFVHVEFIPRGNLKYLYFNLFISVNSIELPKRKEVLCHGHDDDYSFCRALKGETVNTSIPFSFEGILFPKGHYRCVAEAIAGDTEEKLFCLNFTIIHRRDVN
# Method in brief: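 Point mutants of mTLR4 or mMD2 were made by site-directed mutagenesis. HEK-Blue Null1 cells were co-transfected by lipofection for 16 h with 500 ng total of mTLR4 and Myc-tagged mMD2 plasmids (1:1); mock wells received lipofection reagent only. After a medium change the next day, cells were treated for 24 h. NF-κB SEAP was measured and normalised to water-treated samples; data are mean ± s.e.m., n = 3.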
# [6] = molecular target: recombinant mTLR4 protein (Mus musculus, UniProt Q9QUK6); assay: mTLR4 pulldown by immobilized GM-agarose beads; type: binding; conditions: pre-incubation of mTLR4 with excess GM
# Sequence of recombinant mTLR4 protein (Q9QUK6 26-638): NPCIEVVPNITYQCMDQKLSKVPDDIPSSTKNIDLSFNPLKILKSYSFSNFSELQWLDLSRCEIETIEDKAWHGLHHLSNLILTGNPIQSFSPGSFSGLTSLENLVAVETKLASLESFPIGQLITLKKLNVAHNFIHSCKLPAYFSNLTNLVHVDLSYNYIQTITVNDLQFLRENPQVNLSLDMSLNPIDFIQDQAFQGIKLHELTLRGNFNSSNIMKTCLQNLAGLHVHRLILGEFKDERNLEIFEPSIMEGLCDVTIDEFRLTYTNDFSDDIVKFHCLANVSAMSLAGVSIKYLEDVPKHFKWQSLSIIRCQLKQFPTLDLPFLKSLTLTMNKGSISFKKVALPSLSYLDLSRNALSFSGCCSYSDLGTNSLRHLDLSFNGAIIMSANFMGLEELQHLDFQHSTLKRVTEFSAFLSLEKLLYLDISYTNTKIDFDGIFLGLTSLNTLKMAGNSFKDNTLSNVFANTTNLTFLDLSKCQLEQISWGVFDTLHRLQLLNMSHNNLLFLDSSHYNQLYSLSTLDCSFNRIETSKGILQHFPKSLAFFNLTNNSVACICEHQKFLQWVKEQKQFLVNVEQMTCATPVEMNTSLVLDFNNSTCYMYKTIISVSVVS
# Method in brief: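 An azide-tagged test-compound probe (2.5 mM) was clicked onto alkyne agarose beads (1.2 mM ascorbate, 0.5 mM CuSO4, 0.5 mM THPTA, 4 °C, 3 h); control beads lacked probe. Beads were incubated overnight at 4 °C in water with recombinant mouse TLR4(26-638)-His6 (100 or 50 ng), optionally pre-incubated with free competitor. Flow-through, wash and boiled eluate were analysed by Coomassie-stained SDS-PAGE.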
# [7] = test system: WT C57BL/6 J mice; assay: DSS-induced colitis model in WT mice; type: in vivo, mouse; conditions: GM 10 mg/kg i.p. daily
# Method in brief: (§1)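 Male SPF C57BL/6J mice aged 7–8 weeks, WT or Tlr4-/- (bred in house), were age-, weight- and sex-matched. They drank 3% (w/v) DSS water for 7 days and were then euthanised. Test compound (10 mg/kg) or PBS (5 mL/kg) was given i.p. daily from 2 days before DSS until the end. Body weight was recorded daily.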
# [8] = molecular target: mTLR2 (Mus musculus, UniProt Q9QUN7); assay: HEK-Blue mTLR2 SEAP reporter assay; type: cell-based; conditions: GM 2, 1, 0.5 mM, 24 h, n = 6
# Sequence of mTLR2 (Q9QUN7 25-784): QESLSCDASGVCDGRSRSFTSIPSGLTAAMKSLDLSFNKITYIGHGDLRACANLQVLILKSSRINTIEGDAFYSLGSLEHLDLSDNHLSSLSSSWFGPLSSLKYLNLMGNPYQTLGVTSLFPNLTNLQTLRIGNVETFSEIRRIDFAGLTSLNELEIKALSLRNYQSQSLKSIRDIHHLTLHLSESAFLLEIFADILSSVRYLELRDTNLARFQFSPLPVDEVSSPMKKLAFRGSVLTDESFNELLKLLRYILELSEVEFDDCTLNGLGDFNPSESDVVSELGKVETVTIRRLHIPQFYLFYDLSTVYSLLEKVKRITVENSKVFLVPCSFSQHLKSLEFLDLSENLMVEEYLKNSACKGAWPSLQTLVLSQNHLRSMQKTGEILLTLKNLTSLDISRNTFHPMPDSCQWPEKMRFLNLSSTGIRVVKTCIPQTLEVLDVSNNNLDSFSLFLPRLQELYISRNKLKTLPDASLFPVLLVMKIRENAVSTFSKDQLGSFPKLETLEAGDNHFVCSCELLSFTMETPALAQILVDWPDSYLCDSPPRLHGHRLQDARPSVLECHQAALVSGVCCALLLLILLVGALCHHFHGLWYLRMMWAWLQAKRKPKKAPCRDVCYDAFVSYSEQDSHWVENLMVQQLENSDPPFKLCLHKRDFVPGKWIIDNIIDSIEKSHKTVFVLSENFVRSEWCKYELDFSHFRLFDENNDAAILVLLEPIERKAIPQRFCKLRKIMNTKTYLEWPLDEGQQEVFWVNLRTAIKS
# Method in brief: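 HEK-Blue mTLR2 cells were seeded at 50,000 cells/well in complete DMEM. After 6 h the medium was changed to serum-free DMEM and test compound was added for 24 h. Secreted SEAP was read by mixing supernatant 1:4 with Quanti-Blue, incubating 6 h at 37 °C and measuring absorbance at 620 nm. Values were blanked against water-treated wells.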
# [9] = test system: THP-1 cells; assay: Cytokine expression in THP-1 monocytes; type: cell-based, human; conditions: GM 2-8 mM
# Method in brief: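 THP-1 cells were kept in RPMI 1640 with 10% heat-inactivated FBS. They were seeded at 100,000 cells/well in half-serum medium and stimulated immediately, with MDP 0.4 mM as control. Total RNA was extracted and cytokine transcripts were measured by RT-qPCR; n = 4.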
# [10] = test system: Tlr4-/- BMDMs; assay: Cytokine secretion by Tlr4-/- BMDMs; type: cell-based, mouse; conditions: ELISA, 24 h; GM 4 mM, MDP 0.4 mM, LPS 100 ng/mL, CpG 100 nM
# Method in brief: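 Murine BMDMs were differentiated 6 days in complete medium with 20 ng/mL GM-CSF or 10% L929 supernatant, then switched to serum-free IMDM and stimulated 24 h. Mouse TNF-α and IL-6 in culture supernatants were quantified by sandwich ELISA. Samples were prediluted in 1% BSA in PBS, pH 7.4, where needed.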
# [11] = test system: Tlr4-/- C57BL/6 J mice; assay: DSS-induced colitis model in Tlr4-/- mice; type: in vivo, mouse; conditions: GM 10 mg/kg i.p. daily, 3% DSS
# Method in brief: as §1
# [12] = test system: WT BMDMs; assay: RNAseq of WT BMDMs; type: cell-based, mouse; conditions: GM 8 mM, 24 h, n = 3
# Method in brief: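 BMDMs were differentiated 6 days from mouse bone marrow with GM-CSF or L929 supernatant at 800,000 cells/well, switched to serum-free IMDM and stimulated 24 h; MDP 0.4 mM was run alongside. Total RNA was extracted for RNAseq. Differentially expressed genes were called at p < 0.01 and logFC > 1 and plotted as mean heatmaps; n = 3.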
smiles,measurement,setting,value
"CC(=O)N[C@H]1[C@H](O[C@H]2[C@H](O[C@H](C)C(=O)O)[C@@H](NC(C)=O)C(O)O[C@@H]2CO)O[C@H](CO)[C@@H](O)[C@@H]1O (stereo partly drawn) [GM, N-acetylglucosamine-β−1,4-N-acetylmuramic acid]",NOD2 activation in HEK-Blue reporter cells (in words),[1],unable to activate NOD1/2
same,NF-κB signaling in RAW-Dual Tlr4-/- cells (in words),[2],minimal activity
same,Abundance in the mouse gut after intraperitoneal injection,[3],temporally increased its abundance in the mouse gut
same,"Immuno-stimulatory activity (TNF-α, IL-6) in BMDMs (in words)",[4],dose-dependent immuno-stimulatory activity
same,Effect of mutation mTLR4 Q339 on NF-κB activity (in words),[5],abolished GM-triggered NF-κB activity
same,Competition of mTLR4 binding to GM-1-resin by excess free ligand,[6],dose-dependent decrease in the amount of mTLR4 bound to GM-1-resin
same,"H&E-stained colonic tissue, WT DSS mice",[7]; 3% DSS,reduced epithelial erosion and mononuclear cell infiltration
same,"Colonic Il10, WT DSS mice","[7]; 3% DSS, RT-qPCR",no significant change in Il10 was observed
same,"Colonic cytoprotective factors Keap1 and Hspb1, WT DSS mice","[7]; 3% DSS, RT-qPCR",upregulated
same,"Colonic expression of Tnfa, Il1b, Ccl2, WT DSS mice","[7]; 3% DSS, RT-qPCR",significantly suppressed
same,Morbidity in mice,[7]; without DSS treatment,did not result in any morbidity in mice
same,Activation of HEK-Blue mTLR2 reporter cells (in words),[8],does not activate
same,Immuno-stimulatory activity in THP-1 (in words),[9],dose-dependent immuno-stimulatory activity
same,TNF-α and IL-6 production in Tlr4-/- BMDMs (in words),[10],fails to elicit increased levels of TNF-α and IL-6
same,DSS-induced colitis in Tlr4-/- mice: weight loss and colonic shortening,[11],failed to prevent weight loss and colonic shortening
same,Cytoprotective responses in colitis Tlr4-/- mice,[11]; RT-qPCR,No upregulation of cytoprotective responses
same,"Cytokine and chemokine genes (Il12a/b, Il6, Il1a/b, Csf3, Ccl5, Cxcl1) by RNAseq, WT BMDMs",[12],significantly upregulated
